Experimental data as given in ChEMBL document CHEMBL1806449, “A class of Trp-Trp-AA-OBzl: Synthesis, in vitro anti-proliferation/in vivo anti-tumor evaluation, intercalation-mechanism investigation and 3D QSAR analysis” (Eur J Med Chem, 2011).
Activity calls are given as the source filed them. The calls are words filed in the database; no cut-off is given here. Peptide text beside a SMILES is read from it. * marks the point of attachment. OBn = c1ccc(CO*)cc1

Tests used:
[1] = test system: Nucleic Acid; assay: Binding affinity to double strand calf thymus DNA assessed as melting temperature; format: nucleic-acid assay; details: Bos taurus
How it was run: (§1)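 CT DNA in PBS pH 7.4, alone or with compound; temperature raised 1 °C/min with absorbance at 279 nm; Tm taken as temperature giving 50% absorbance increase.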

[2] = test system: Mus musculus; assay: Toxicity in ICR mouse xenografted with mouse S180 cells assessed as effect on liver weight at 8.9 umol/kg; format: organism-based, CCRF S-180; details: in vivo
How it was run: (§2)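 S180-bearing male ICR mice (10–12 weeks; 1×10^7 cells s.c. right oxter; 12 per group), daily i.p. 8.9 µmol/kg for seven days starting 24 h after implantation; NS, cytarabine and doxorubicin controls; liver, brain, kidney weights, spleen index and body-weight gain recorded.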

[3] = test system: Mus musculus; assay: Acute toxicity in ICR mouse assessed as twitch at 500 mg/kg, ip administered qd for 7 days; format: organism-based; design: dose 500 mg/kg, route intraperitoneal; details: in vivo, 168 h
[4] = Acute toxicity in ip dosed ICR mouse assessed as lethal dose; format: organism-based; details: in vivo
How it was run: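 Male ICR mice, 24 weeks old, got a single i.p. injection of 500 mg/kg in 0.2 ml NS (normal saline). They were watched for 7 days for neurotoxic behaviour (tremor, twitch, jumping, tetanus, supination) and for death.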

[5] = test system: K562; assay: Antiproliferative activity against human K562 cells after 48 hrs by MTT assay; format: functional, cell-based; details: K562, 48 h
[6] = test system: Mus musculus; assay: Toxicity in ICR mouse xenografted with mouse S180 cells assessed as effect on kidney weight at 8.9 umol/kg; format: organism-based, CCRF S-180; details: in vivo; how it was run: as §2
[7] = test system: Nucleic Acid; assay: Binding affinity to calf thymus DNA assessed as increase in DNA viscosity at compound to DNA ratio of 0.36; format: nucleic-acid assay; details: Bos taurus
How it was run: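 Relative viscosity of CT DNA solutions measured at compound/CT DNA ratios 0–0.36.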

[8] = test system: Mus musculus; assay: Toxicity in ICR mouse xenografted with mouse S180 cells assessed as effect on brain weight at 8.9 umol/kg; format: organism-based, CCRF S-180; details: in vivo; how it was run: as §2
[9] = test system: CCRF S-180; assay: Antiproliferative activity against mouse S180 cells after 48 hrs by MTT assay; format: functional, cell-based; details: CCRF S-180, 48 h
[10] = test system: CCRF S-180; assay: Antitumor activity against mouse S180 cells xenografted in ICR mouse assessed as tumor growth inhibition at 0.89 umol/kg, ip administered 1 day after tumor inoculation qd for 7 days; format: functional; details: CCRF S-180, ip, read-out: GI
How it was run: (§3)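 Male ICR mice 10–12 weeks; S180 from ascites serially transplanted weekly; 1×10^7 viable cells in 0.2 ml NS implanted s.c. at right oxter; 24 h later randomized (10 per group); daily i.p. 8.9, 0.89 or 0.089 µmol/kg/day in 0.2 ml NS, 7 days; NS and cytarabine controls; sacrificed 24 h after last dose; inhibition % = [1−(Tw/Cw)]×100.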

[11] = test system: CCRF S-180; assay: Antitumor activity against mouse S180 cells xenografted in ICR mouse assessed as tumor growth inhibition at 0.089 umol/kg, ip qd administered 1 day after tumor inoculation for 7 days; format: functional; details: CCRF S-180, ip, read-out: GI; how it was run: as §3
[12] = test system: HepG2; assay: Antiproliferative activity against human HepG2 cells after 48 hrs by MTT assay; format: functional, cell-based; details: HepG2, 48 h
[13] = test system: Mus musculus; assay: Acute toxicity in ICR mouse assessed as tremors at 500 mg/kg, ip administered qd for 7 days; format: organism-based; design: dose 500 mg/kg, route intraperitoneal; details: in vivo, 168 h
[14] = test system: Mus musculus; assay: Acute toxicity in ICR mouse assessed as apparent changes in any organ at 500 mg/kg, ip administered qd for 7 days; format: organism-based; design: dose 500 mg/kg, route intraperitoneal; details: in vivo, 168 h
[15] = test system: Mus musculus; assay: Toxicity in ICR mouse xenografted with mouse S180 cells assessed as increase in body weight at 8.9 umol/kg; format: organism-based, CCRF S-180; details: in vivo; how it was run: as §2
[16] = test system: B16; assay: Antiproliferative activity against mouse B16 cells after 48 hrs by MTT assay; format: functional, cell-based; details: B16, 48 h
[17] = test system: Mus musculus; assay: Acute toxicity in ICR mouse assessed as mortality at 500 mg/kg, ip administered qd for 7 days; format: organism-based; design: dose 500 mg/kg, route intraperitoneal; details: in vivo, 168 h
[18] = test system: CCRF S-180; assay: Antitumor activity against mouse S180 cells xenografted in ICR mouse assessed as tumor growth inhibition at 8.9 umol/kg, ip administered 1 day after tumor inoculation qd for 7 days; format: functional; details: CCRF S-180, ip, read-out: GI; how it was run: as §3
[19] = test system: Mus musculus; assay: Acute toxicity in ICR mouse assessed as supination at 500 mg/kg, ip administered qd for 7 days; format: organism-based; design: dose 500 mg/kg, route intraperitoneal; details: in vivo, 168 h
[20] = test system: Mus musculus; assay: Acute toxicity in ICR mouse assessed as jumping at 500 mg/kg, ip administered qd for 7 days; format: organism-based; design: dose 500 mg/kg, route intraperitoneal; details: in vivo, 168 h
[21] = test system: Mus musculus; assay: Toxicity in ICR mouse xenografted with mouse S180 cells assessed as increase in spleen index at 8.9 umol/kg; format: organism-based, CCRF S-180; details: in vivo; how it was run: as §2
[22] = test system: H22; assay: Antiproliferative activity against mouse H22 cells after 48 hrs by MTT assay; format: functional, cell-based; details: H22, 48 h
[23] = test system: Mus musculus; assay: Acute toxicity in ICR mouse assessed as tetanus at 500 mg/kg, ip administered qd for 7 days; format: organism-based; design: dose 500 mg/kg, route intraperitoneal; details: in vivo, 168 h
[24] = test system: Nucleic Acid; assay: Binding affinity to double stranded calf thymus DNA assessed as change in melting temperature per minute; format: nucleic-acid assay; details: Bos taurus; how it was run: as §1

CC(C)[C@H](NC(=O)[C@H](Cc1c[nH]c2ccccc12)NC(=O)[C@@H](N)Cc1c[nH]c2ccccc12)C(=O)OCc1ccccc1 (H-Trp-Trp-Val-OBn)
Tm [1]: 22 °C | Activity [2]: 1.89 g | Activity [3]: Non-toxic | LD50 [4]: > 500 mg/kg | IC50 [5]: 8.27 µM | Activity [6]: 0.15 g | Activity [7]: Active | Activity [8]: 0.27 g | IC50 [9]: 8.14 µM | inhibition in vivo at 0.89 µmol/kg [10]: 70.2% | inhibition in vivo at 0.089 µmol/kg [11]: 41.7% | IC50 [12]: 9.49 µM | Activity [13]: Non-toxic | Activity [14]: Non-toxic | Activity [15]: 9.97 g | IC50 [16]: 11.2 µM | Activity [17]: Non-toxic | inhibition in vivo at 8.9 µmol/kg [18]: 79.5% | Activity [19]: Non-toxic | Activity [20]: Non-toxic | Activity [21]: 7.97 | IC50 [22]: 9.97 µM | Activity [23]: Non-toxic | ΔTm [24]: 1 °C
